Laboratory results reported in ChEMBL document CHEMBL3102840, “Synthesis and anti-proliferative activity of aromatic substituted 5-((1-benzyl-1H-indol-3-yl)methylene)-1,3-dimethylpyrimidine-2,4,6(1H,3H,5H)-trione analogs against human tumor cell lines” (2014).

How the values were obtained:
Format in all cases: functional
MDA-MB-468 = assay: Cytotoxicity against human MDA-MB-468 cells assessed as growth inhibition at 10 uM after 48 hrs by SRB assay; details: MDA-MB-468, 48 h, read-out: GI
How it was run: (§1)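 Single-dose screen at 10µM across the sixty-cell-line panel. Percentage growth is derived from SRB-stain OD taken just before compound exposure, after 48 hrs exposure, and in vehicle-treated controls. Negative values indicate cytotoxicity.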

A498 = assay: Cytotoxicity against human A498 cells assessed as growth inhibition at 10 uM after 48 hrs by SRB assay; details: A498, 48 h, read-out: GI; how it was run: as §1
[1] = Cytotoxicity against human OVCAR5 cells assessed as growth inhibition at 10 uM after 48 hrs by SRB assay; details: OVCAR-5, 48 h, read-out: GI; how it was run: as §1
NCI-H226 = assay: Cytotoxicity against human NCI-H226 cells assessed as growth inhibition at 10 uM after 48 hrs by SRB assay; details: NCI-H226, 48 h, read-out: GI; how it was run: as §1
TK-10 = assay: Cytotoxicity against human TK10 cells assessed as growth inhibition at 10 uM after 48 hrs by SRB assay; details: TK-10, 48 h, read-out: GI; how it was run: as §1

## COC(=O)c1ccc2c(c1)c(C=C1C(=O)N(C)C(=O)N(C)C1=O)cn2Cc1ccc(S(=O)(=O)c2ccccc2)cc1
MDA-MB-468
  inhibition of growth at 10 µM: 88%
A498
  inhibition of growth at 10 µM: 83%
[1]
  inhibition of growth at 10 µM: 108%
NCI-H226
  inhibition of growth at 10 µM: 98%
TK-10
  inhibition of growth at 10 µM: 100%

## CN1C(=O)C(=Cc2cn(Cc3ccccc3Br)c3ccccc23)C(=O)N(C)C1=O
MDA-MB-468
  inhibition of growth at 10 µM: 56%
A498
  inhibition of growth at 10 µM: 74%
[1]
  inhibition of growth at 10 µM: 75%
NCI-H226
  inhibition of growth at 10 µM: -32%
TK-10
  inhibition of growth at 10 µM: 105%

## CN1C(=O)C(=Cc2cn(Cc3ccc(C#N)cc3)c3ccccc23)C(=O)N(C)C1=O
MDA-MB-468
  inhibition of growth at 10 µM: -71%
A498
  inhibition of growth at 10 µM: 68%
[1]
  inhibition of growth at 10 µM: 6%
NCI-H226
  inhibition of growth at 10 µM: -72%
TK-10
  inhibition of growth at 10 µM: 62%
